# Measurements published in ChEMBL document CHEMBL1125107, “Cephalosporin 3'-quinolone esters with a dual mode of action” (J Med Chem, 1990).
# Test system: Streptococcus pyogenes
# Assay: In vitro antibacterial activity was determined against Streptococcus pyogenes 4
# Assay type: functional
# How it was run: (§1)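 Broth MIC determination: serial 2-fold dilutions in Mueller-Hinton broth by standard methodology; the lowest concentration inhibiting growth is reported as the MIC, in nmol/mL.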
row,Compound,MIC [µg/mL]
1,CCn1cc(C(=O)O)c(=O)c2cc(F)c(-n3cccc3)cc21 [IRLOXACIN],> 128
2,CC(=O)OCC1=C(C(=O)O)N2C(=O)[C@@H](NC(=O)COc3ccccc3)C2SC1 (stereo partly specified),0.063
3,CCn1cc(C(=O)OCC2=C(C(=O)O)N3C(=O)[C@@H](NC(=O)COc4ccccc4)C3SC2)c(=O)c2ccc(C)nc21 (stereo partly specified),0.063

# Test system: Proteus vulgaris
# Assay: Evaluated for the minimum inhibitory concentration against Proteus vulgaris 1028 BC (Class Ic beta-lactamase overproducer
# Assay type: functional
# How it was run: (§2)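 MIC by serial 2-fold dilution in Mueller-Hinton broth; results given as minimum inhibitory concentrations (nmol/mL).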
row,Compound,MIC [µg/mL]
1,CCn1cc(C(=O)OCC2=C(C(=O)O)N3C(=O)[C@@H](NC(=O)/C(=N/OC)c4csc(N)n4)C3SC2)c(=O)c2cc3c(cc21)OCO3 (stereo partly specified),0.25
2,CN1CCN(c2c(F)cc3c(=O)c(C(=O)OCC4=C(C(=O)O)N5C(=O)[C@@H](NC(=O)/C(=N/OC(C)(C)C(=O)O)c6csc(N)n6)C5SC4)cn(CCF)c3c2F)CC1 (stereo partly specified),0.5
3,CO/N=C(\C(=O)N[C@@H]1C(=O)N2C(C(=O)O)=C(COC(C)=O)CS[C@H]12)c1csc(N)n1 [CEFOTAXIME],16

# Test system: Staphylococcus aureus
# Assay: In vitro antibacterial activity was determined against Staphylococcus aureus ATCC 29213 (inducible, low level beta-lactamase producer)
# Assay type: functional
# How it was run: (§3)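 Serial 2-fold broth dilution in Mueller-Hinton broth, run by standard methodology; read-out is the minimum inhibitory concentration (MIC).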
row,Compound,MIC [µg/mL]
1,CCn1cc(C(=O)O)c(=O)c2cc(F)c(-n3cccc3)cc21 [IRLOXACIN],0.125

# Test system: Proteus vulgaris
# Assay: In vitro antibacterial activity was determined against Proteus vulgaris 1028 BC (Class Ic beta-lactamase overproducer
# Assay type: functional
# How it was run: as §2
row,Compound,MIC [µg/mL]
1,CCn1cc(C(=O)O)c(=O)c2cc(F)c(-n3cccc3)cc21 [IRLOXACIN],0.5

# Test system: Streptococcus pneumoniae
# Assay: In vitro antibacterial activity was determined against Streptococcus pneumoniae 6301
# Assay type: functional
# How it was run: as §1
row,Compound,MIC [µg/mL]
1,CCn1cc(C(=O)O)c(=O)c2cc(F)c(-n3cccc3)cc21 [IRLOXACIN],16
2,CC(=O)OCC1=C(C(=O)O)N2C(=O)[C@@H](NC(=O)COc3ccccc3)C2SC1 (stereo partly specified),0.25
3,CCn1cc(C(=O)OCC2=C(C(=O)O)N3C(=O)[C@@H](NC(=O)COc4ccccc4)C3SC2)c(=O)c2ccc(C)nc21 (stereo partly specified),< 0.008

# Test system: Escherichia coli
# Assay: Evaluated for the in vivo activity in mice against Escherichia coli 257
# Assay type: functional
row,Compound,ED50 [mg/kg]
1,CO/N=C(\C(=O)N[C@@H]1C(=O)N2C(C(=O)O)=C(COC(C)=O)CS[C@H]12)c1csc(N)n1 [CEFOTAXIME],1.7

# Test system: Escherichia coli
# Assay: In vitro antibacterial activity was determined against Escherichia coli TEM-1 (TEM-1 (class IIIa) beta-lactamase producer)
# Assay type: functional
# How it was run: as §2
row,Compound,MIC [µg/mL]
1,CCn1cc(C(=O)O)c(=O)c2cc(F)c(-n3cccc3)cc21 [IRLOXACIN],1
2,CC(=O)OCC1=C(C(=O)O)N2C(=O)[C@@H](NC(=O)COc3ccccc3)C2SC1 (stereo partly specified),> 128

# Test system: Staphylococcus aureus
# Assay: In vitro antibacterial activity was determined against Staphylococcus aureus 1059B (inducible, high level beta-lactamase producer)
# Assay type: functional
# How it was run: as §3
row,Compound,MIC [µg/mL]
1,CCn1cc(C(=O)O)c(=O)c2cc(F)c(-n3cccc3)cc21 [IRLOXACIN],0.125

# Test system: Staphylococcus aureus
# Assay: Minimum inhibitory concentration against Staphylococcus aureus 95 (Methicillin-resistant, high-level beta-lactamase producer)
# Assay type: functional
# How it was run: as §3
row,Compound,MIC [µg/mL]
1,CCn1cc(C(=O)OCC2=C(C(=O)O)N3C(=O)[C@@H](NC(=O)/C(=N/OC)c4csc(N)n4)C3SC2)c(=O)c2cc3c(cc21)OCO3 (stereo partly specified),4
2,CN1CCN(c2c(F)cc3c(=O)c(C(=O)OCC4=C(C(=O)O)N5C(=O)[C@@H](NC(=O)/C(=N/OC(C)(C)C(=O)O)c6csc(N)n6)C5SC4)cn(CCF)c3c2F)CC1 (stereo partly specified),4
3,CO/N=C(\C(=O)N[C@@H]1C(=O)N2C(C(=O)O)=C(COC(C)=O)CS[C@H]12)c1csc(N)n1 [CEFOTAXIME],32

# Test system: Enterobacter cloacae
# Assay: In vitro antibacterial activity was determined against Enterobacter cloacae P99 (Class Ia beta-lactamase overproducer)
# Assay type: functional
# How it was run: as §2
row,Compound,MIC [µg/mL]
1,CCn1cc(C(=O)O)c(=O)c2cc(F)c(-n3cccc3)cc21 [IRLOXACIN],0.5

# Test system: Pseudomonas aeruginosa
# Assay: Evaluated for the minimum inhibitory concentration against Pseudomonas aeruginosa 18S/H (Class Id beta-lactamase overproducer)
# Assay type: functional
# How it was run: as §2
row,Compound,MIC [µg/mL]
1,CCn1cc(C(=O)OCC2=C(C(=O)O)N3C(=O)[C@@H](NC(=O)/C(=N/OC)c4csc(N)n4)C3SC2)c(=O)c2cc3c(cc21)OCO3 (stereo partly specified),16
2,CN1CCN(c2c(F)cc3c(=O)c(C(=O)OCC4=C(C(=O)O)N5C(=O)[C@@H](NC(=O)/C(=N/OC(C)(C)C(=O)O)c6csc(N)n6)C5SC4)cn(CCF)c3c2F)CC1 (stereo partly specified),> 128
3,CO/N=C(\C(=O)N[C@@H]1C(=O)N2C(C(=O)O)=C(COC(C)=O)CS[C@H]12)c1csc(N)n1 [CEFOTAXIME],128

# Test system: Proteus vulgaris
# Assay: In vitro antibacterial activity was determined against Proteus vulgaris 1028 BC ( Class Ic beta-lactamase overproducer
# Assay type: functional
# How it was run: as §2
row,Compound,MIC [µg/mL]
1,CC(=O)OCC1=C(C(=O)O)N2C(=O)[C@@H](NC(=O)COc3ccccc3)C2SC1 (stereo partly specified),> 128

# Test system: Escherichia coli
# Assay: In vitro antibacterial activity was determined against Escherichia coli UB 1005
# Assay type: functional
# How it was run: as §2
row,Compound,MIC [µg/mL]
1,CC(=O)OCC1=C(C(=O)O)N2C(=O)[C@@H](NC(=O)COc3ccccc3)C2SC1 (stereo partly specified),64

# Test system: Streptococcus pyogenes
# Assay: Minimum inhibitory concentration against Streptococcus pyogenes 4
# Assay type: functional
# How it was run: as §1
row,Compound,MIC [µg/mL]
1,CN1CCN(c2c(F)cc3c(=O)c(C(=O)OCC4=C(C(=O)O)N5C(=O)[C@@H](NC(=O)/C(=N/OC(C)(C)C(=O)O)c6csc(N)n6)C5SC4)cn(CCF)c3c2F)CC1 (stereo partly specified),0.5
2,CO/N=C(\C(=O)N[C@@H]1C(=O)N2C(C(=O)O)=C(COC(C)=O)CS[C@H]12)c1csc(N)n1 [CEFOTAXIME],< 0.008

# Test system: Streptococcus pneumoniae
# Assay: Minimum inhibitory concentration against Streptococcus pneumoniae 6301
# Assay type: functional
# How it was run: as §1
row,Compound,MIC [µg/mL]
1,CN1CCN(c2c(F)cc3c(=O)c(C(=O)OCC4=C(C(=O)O)N5C(=O)[C@@H](NC(=O)/C(=N/OC(C)(C)C(=O)O)c6csc(N)n6)C5SC4)cn(CCF)c3c2F)CC1 (stereo partly specified),0.5
2,CO/N=C(\C(=O)N[C@@H]1C(=O)N2C(C(=O)O)=C(COC(C)=O)CS[C@H]12)c1csc(N)n1 [CEFOTAXIME],0.016

# Test system: Staphylococcus aureus
# Assay: In vitro antibacterial activity was determined against Staphylococcus aureus ATCC 29213 ( inducible, low level beta-lactamase producer)
# Assay type: functional
# How it was run: as §1
row,Compound,MIC [µg/mL]
1,CC(=O)OCC1=C(C(=O)O)N2C(=O)[C@@H](NC(=O)COc3ccccc3)C2SC1 (stereo partly specified),0.5

# Test system: Citrobacter freundii
# Assay: In vitro antibacterial activity was determined against Citrobacter freundii BS-16
# Assay type: functional
# How it was run: as §2
row,Compound,MIC [µg/mL]
1,CCn1cc(C(=O)O)c(=O)c2cc(F)c(-n3cccc3)cc21 [IRLOXACIN],64
2,CC(=O)OCC1=C(C(=O)O)N2C(=O)[C@@H](NC(=O)COc3ccccc3)C2SC1 (stereo partly specified),> 128

# Test system: Pseudomonas aeruginosa
# Assay: Minimum inhibitory concentration against Pseudomonas aeruginosa ATCC 27853
# Assay type: functional
# How it was run: as §1
row,Compound,MIC [µg/mL]
1,CCn1cc(C(=O)OCC2=C(C(=O)O)N3C(=O)[C@@H](NC(=O)/C(=N/OC)c4csc(N)n4)C3SC2)c(=O)c2cc3c(cc21)OCO3 (stereo partly specified),128
2,CN1CCN(c2c(F)cc3c(=O)c(C(=O)OCC4=C(C(=O)O)N5C(=O)[C@@H](NC(=O)/C(=N/OC(C)(C)C(=O)O)c6csc(N)n6)C5SC4)cn(CCF)c3c2F)CC1 (stereo partly specified),8
3,CO/N=C(\C(=O)N[C@@H]1C(=O)N2C(C(=O)O)=C(COC(C)=O)CS[C@H]12)c1csc(N)n1 [CEFOTAXIME],64

# Test system: Staphylococcus aureus
# Assay: In vitro antibacterial activity was determined against Staphylococcus aureus 1059B ( inducible, high level beta-lactamase producer)
# Assay type: functional
# How it was run: as §1
row,Compound,MIC [µg/mL]
1,CC(=O)OCC1=C(C(=O)O)N2C(=O)[C@@H](NC(=O)COc3ccccc3)C2SC1 (stereo partly specified),0.25
2,CCn1cc(C(=O)OCC2=C(C(=O)O)N3C(=O)[C@@H](NC(=O)COc4ccccc4)C3SC2)c(=O)c2ccc(C)nc21 (stereo partly specified),0.5

# Test system: Serratia marcescens
# Assay: In vitro antibacterial activity was determined against Serratia marcescens 1071
# Assay type: functional
# How it was run: as §1
row,Compound,MIC [µg/mL]
1,CCn1cc(C(=O)O)c(=O)c2cc(F)c(-n3cccc3)cc21 [IRLOXACIN],0.5
2,CC(=O)OCC1=C(C(=O)O)N2C(=O)[C@@H](NC(=O)COc3ccccc3)C2SC1 (stereo partly specified),> 128

# Test system: Pseudomonas aeruginosa
# Assay: In vitro antibacterial activity was determined against Pseudomonas aeruginosa 18S/H (Class Id beta-lactamase overproducer)
# Assay type: functional
# How it was run: as §1
row,Compound,MIC [µg/mL]
1,CCn1cc(C(=O)O)c(=O)c2cc(F)c(-n3cccc3)cc21 [IRLOXACIN],64

# Test system: Streptococcus pyogenes
# Assay: Evaluated for the in vivo activity in mice against streptococcus pyogenes 4
# Assay type: functional
row,Compound,ED50 [mg/kg]
1,CO/N=C(\C(=O)N[C@@H]1C(=O)N2C(C(=O)O)=C(COC(C)=O)CS[C@H]12)c1csc(N)n1 [CEFOTAXIME],5.2

# Test system: Enterococcus faecalis
# Assay: In vitro antibacterial activity was determined against Enterococcus faecalis ATCC 29212
# Assay type: functional
# How it was run: as §2
row,Compound,MIC [µg/mL]
1,CCn1cc(C(=O)O)c(=O)c2cc(F)c(-n3cccc3)cc21 [IRLOXACIN],2
2,CC(=O)OCC1=C(C(=O)O)N2C(=O)[C@@H](NC(=O)COc3ccccc3)C2SC1 (stereo partly specified),64

# Test system: Proteus mirabilis
# Assay: In vitro antibacterial activity was determined against Proteus mirabilis 90
# Assay type: functional
# How it was run: as §2
row,Compound,MIC [µg/mL]
1,CCn1cc(C(=O)O)c(=O)c2cc(F)c(-n3cccc3)cc21 [IRLOXACIN],64
2,CC(=O)OCC1=C(C(=O)O)N2C(=O)[C@@H](NC(=O)COc3ccccc3)C2SC1 (stereo partly specified),64
3,CCn1cc(C(=O)OCC2=C(C(=O)O)N3C(=O)[C@@H](NC(=O)COc4ccccc4)C3SC2)c(=O)c2ccc(C)nc21 (stereo partly specified),32

# Test system: Escherichia coli
# Assay: Evaluated for the minimum inhibitory concentration against Escherichia coli UB 1005
# Assay type: functional
# How it was run: as §2
row,Compound,MIC [µg/mL]
1,CO/N=C(\C(=O)N[C@@H]1C(=O)N2C(C(=O)O)=C(COC(C)=O)CS[C@H]12)c1csc(N)n1 [CEFOTAXIME],0.06

# Test system: Enterobacter cloacae
# Assay: In vitro antibacterial activity was determined against Enterobacter cloacae P99
# Assay type: functional
# How it was run: as §2
row,Compound,MIC [µg/mL]
1,CC(=O)OCC1=C(C(=O)O)N2C(=O)[C@@H](NC(=O)COc3ccccc3)C2SC1 (stereo partly specified),> 128

# Test system: Staphylococcus aureus
# Assay: In vitro antibacterial activity was determined against Staphylococcus aureus 95 (Methicillin-resistant, high-level beta-lactamase producer)
# Assay type: functional
# How it was run: as §3
row,Compound,MIC [µg/mL]
1,CCn1cc(C(=O)O)c(=O)c2cc(F)c(-n3cccc3)cc21 [IRLOXACIN],0.125
2,CC(=O)OCC1=C(C(=O)O)N2C(=O)[C@@H](NC(=O)COc3ccccc3)C2SC1 (stereo partly specified),> 128

# Test system: Pseudomonas aeruginosa
# Assay: In vitro antibacterial activity was determined against Pseudomonas aeruginosa ATCC 27853
# Assay type: functional
# How it was run: as §1
row,Compound,MIC [µg/mL]
1,CC(=O)OCC1=C(C(=O)O)N2C(=O)[C@@H](NC(=O)COc3ccccc3)C2SC1 (stereo partly specified),> 128

# Test system: Pseudomonas aeruginosa
# Assay: In vitro antibacterial activity was determined against Pseudomonas aeruginosa 18S/H ( Class Id beta-lactamase overproducer)
# Assay type: functional
# How it was run: as §1
row,Compound,MIC [µg/mL]
1,CC(=O)OCC1=C(C(=O)O)N2C(=O)[C@@H](NC(=O)COc3ccccc3)C2SC1 (stereo partly specified),> 128
